ChEMBL document CHEMBL1687766, “In vitro activity of the new multivalent glycopeptide-cephalosporin antibiotic TD-1792 against vancomycin-nonsusceptible Staphylococcus isolates” (Antimicrob Agents Chemother, 2010)
Converted amounts (≈) assume the structure as drawn.

Tests used:
Type in all cases: functional
[1] = tested on: Staphylococcus aureus; experiment: Antimicrobial activity against vancomycin-resistant Staphylococcus aureus isolate PA after 24 hrs by microdilution method in presence of 50% human serum
How it was run: (§1)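 Broth microdilution per CLSI, inoculum 5 × 10^5 CFU/ml, 24 h at 35°C, in duplicate. Medium was 50% (vol/vol) human serum plus 50% broth, final 25 SMHB for TD-1792 and 50 SMHB for daptomycin. Serum was heated 56°C for 1 h and filtered through 0.8, 0.5 and 0.22 μm. MBC by plating clear wells on BHI agar.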

[2] = tested on: Staphylococcus aureus; experiment: Antimicrobial activity against vancomycin-resistant Staphylococcus aureus isolate MI after 24 hrs by microdilution method in presence of 50% human serum; how it was run: as §1
[3] = tested on: Staphylococcus aureus; experiment: Antimicrobial activity against vancomycin-intermediate Staphylococcus aureus isolate NJ992 after 24 hrs by microdilution method in presence of 50% human serum; conditions: isolate NJ992, 24 h; how it was run: as §1
[4] = tested on: Staphylococcus aureus; experiment: Ratio of MIC for vancomycin-intermediate Staphylococcus aureus isolate NJ992 in presence of 50% human serum to MIC for vancomycin-intermediate Staphylococcus aureus isolate NJ992
How it was run: (§2)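 Ratio of the broth microdilution MIC (5 × 10^5 CFU/ml, 24 h, 35°C, duplicate) measured in 50% heat-treated human serum/supplemented Mueller-Hinton broth to the MIC measured in supplemented broth alone.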

[5] = tested on: Staphylococcus aureus; experiment: Antimicrobial activity against vancomycin-intermediate Staphylococcus aureus isolate MU50 assessed as bacterial count at 8 times MIC after 24 hrs by colony counting method
How it was run: (§3)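 24-h time-kill run in triplicate in supplemented Mueller-Hinton broth (12.5 μg/ml Mg, 25 μg/ml Ca), adjusted to 1.1–1.3 mM Ca for daptomycin. […] Samples were taken at 0, 1, 4, 8 and 24 h and counted on BHI agar after 24 h at 35°C. Value is log10 CFU/ml change from baseline at 24 h.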

[6] = tested on: Staphylococcus aureus; experiment: Antimicrobial activity against vancomycin-intermediate Staphylococcus aureus isolate MU50 assessed as bacterial count at 32 times MIC after 24 hrs by colony counting method; how it was run: as §3
[7] = tested on: Staphylococcus aureus; experiment: Antimicrobial activity against vancomycin-intermediate Staphylococcus aureus isolate NJ992 assessed as bacterial count at 4 times MIC after 24 hrs by colony counting method; how it was run: as §3
[8] = tested on: Staphylococcus aureus; experiment: Antimicrobial activity against vancomycin-intermediate Staphylococcus aureus isolate NJ992 assessed as bacterial count at 8 times MIC after 24 hrs by colony counting method; how it was run: as §3
[9] = tested on: Staphylococcus aureus; experiment: Antimicrobial activity against vancomycin-intermediate Staphylococcus aureus isolate NJ992 assessed as bacterial count at 32 times MIC after 24 hrs by colony counting method; how it was run: as §3
[10] = tested on: Staphylococcus aureus; experiment: Antimicrobial activity against vancomycin-intermediate Staphylococcus aureus isolate MU50 assessed as bacterial count at 8 times MIC after 24 hrs by colony counting method in presence of 50% human serum
How it was run: (§4)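 Triplicate 24-h time-kill in 50% human serum (heated 56°C 1 h, filtered) mixed with supplemented Mueller-Hinton broth, giving final 25 μg/ml Ca broth strength for TD-1792 and 50 for daptomycin. […] Samples from 0 to 24 h were counted on BHI agar (35°C, 24 h). Value is log10 CFU/ml change from baseline.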

[11] = tested on: Staphylococcus aureus; experiment: Antimicrobial activity against vancomycin-intermediate Staphylococcus aureus isolate MU50 assessed as bacterial count at 16 times MIC after 24 hrs by colony counting method in presence of 50% human serum; how it was run: as §4
[12] = tested on: Staphylococcus aureus; experiment: Antimicrobial activity against vancomycin-intermediate Staphylococcus aureus isolate NJ992 assessed as bacterial count at 8 times MIC after 24 hrs by colony counting method in presence of 50% human serum
How it was run: (§5)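 Time-kill in triplicate, starting inoculum 5 × 10^6 CFU/ml from a mid-exponential culture. Medium was 50% heat-treated, filtered human serum plus 50% broth, final 25 SMHB for TD-1792 and 50 SMHB for daptomycin. Drug at multiples of MIC. Samples to 24 h were plated on BHI agar for 24 h at 35°C. Value is the log10 CFU/ml change from baseline at 24 h.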

[13] = tested on: Staphylococcus aureus; experiment: Antimicrobial activity against vancomycin-intermediate Staphylococcus aureus isolate NJ992 assessed as bacterial count at 16 times MIC after 24 hrs by colony counting method in presence of 50% human serum; how it was run: as §5
[14] = tested on: Staphylococcus aureus; experiment: Antimicrobial activity against vancomycin-resistant Staphylococcus aureus isolate PA assessed as bacterial count at 32 times MIC after 24 hrs by colony counting method
How it was run: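 Time-kill in triplicate. Mid-exponential culture (OD600 ~0.3) diluted in supplemented Mueller-Hinton broth to 5 × 10^6 CFU/ml. Daptomycin was run at physiologic calcium, 1.1 to 1.3 mM. […] Samples at 0, 1, 4, 8 and 24 h were diluted in cold saline or vacuum filtered, then spiral-plated on BHI agar for 24 h at 35°C. Value is the log10 CFU/ml change from baseline at 24 h.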

[15] = tested on: Staphylococcus aureus; experiment: Antimicrobial activity against vancomycin-resistant Staphylococcus aureus isolate MI assessed as bacterial count at 4 times MIC after 24 hrs by colony counting method in presence of 50% human serum; how it was run: as §5
[16] = tested on: Staphylococcus aureus; experiment: Antimicrobial activity against vancomycin-resistant Staphylococcus aureus isolate MI assessed as bacterial count at 8 times MIC after 24 hrs by colony counting method in presence of 50% human serum; how it was run: as §5
[17] = tested on: Staphylococcus aureus; experiment: Antimicrobial activity against vancomycin-resistant Staphylococcus aureus isolate PA assessed as bacterial count at 8 times MIC after 24 hrs by colony counting method in presence of 50% human serum; how it was run: as §5
[18] = tested on: Staphylococcus haemolyticus; experiment: Ratio of MIC for vancomycin-intermediate Staphylococcus haemolyticus in presence of 50% human serum to MIC for vancomycin-intermediate Staphylococcus haemolyticus; how it was run: as §2
[19] = tested on: Staphylococcus aureus; experiment: Antimicrobial activity against vancomycin-resistant Staphylococcus aureus isolate MI after 24 hrs by microdilution method
How it was run: (§6)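 Broth microdilution per CLSI, inoculum 5 × 10^5 CFU/ml, Mueller-Hinton broth with 12.5 μg/ml magnesium and 25 μg/ml calcium (SMHB). Daptomycin was instead tested in SMHB at physiologic calcium (final 1.1 to 1.3 mM). Incubation 24 h at 35°C; MIC read; run in duplicate. MBC from 5-μl samples of clear wells plated on BHI agar, 24 h at 35°C.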

[20] = tested on: Staphylococcus aureus; experiment: Antimicrobial activity against vancomycin-intermediate Staphylococcus aureus after 24 hrs by microdilution method in presence of 50% human serum; conditions: for MBC / MIC50 / MIC90: Staphylococcus aureus, 24 h; how it was run: as §1
[21] = tested on: Staphylococcus haemolyticus; experiment: Antimicrobial activity against vancomycin-intermediate Staphylococcus haemolyticus after 24 hrs by microdilution method; conditions: for MBC / MIC50 / MIC90: Staphylococcus haemolyticus, 24 h
How it was run: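 CLSI broth microdilution in supplemented Mueller-Hinton broth (12.5 μg/ml Mg, 25 μg/ml Ca), with Ca adjusted to 1.1–1.3 mM for daptomycin. Inoculum was 5 × 10^5 CFU/ml, incubated 24 h at 35°C, done in duplicate. For MBC, clear wells were plated on BHI agar and read after 24 h at 35°C.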

[22] = tested on: Staphylococcus aureus; experiment: Antimicrobial activity against vancomycin-intermediate Staphylococcus aureus isolate MU50 after 24 hrs by microdilution method; conditions: isolate MU50, 24 h; how it was run: as §6

Compound | MBC [1] [µg/mL] | MIC [1] [µg/mL] | MBC [2] [µg/mL] | MIC [2] [µg/mL] | MBC [3] [µg/mL] | MIC [3] [µg/mL] | Ratio [4] | log10CFU/ml [5] | log10CFU/ml [6] | log10CFU/ml [7] | log10CFU/ml [8] | log10CFU/ml [9] | log10CFU/ml [10] | log10CFU/ml [11] | log10CFU/ml [12] | log10CFU/ml [13] | log10CFU/ml [14] | log10CFU/ml [15] | log10CFU/ml [16] | log10CFU/ml [17] | other results
CN[C@H](CC(C)C)C(=O)N[C@H]1C(=O)N[C@@H](CC(N)=O)C(=O)N[C@H]2C(=O)N[C@H]3C(=O)N[C@H](C(=O)N[C@H](C(=O)NCCCO/N=C(\C(=O)N[C@@H]4C(=O)N5C(C(=O)[O-])=C(C[n+]6ccccc6)CS[C@H]45)c4nc(N)sc4Cl)c4cc(O)cc(O)c4-c4cc3ccc4O)[C@H](O)c3ccc(c(Cl)c3)Oc3cc2cc(c3O[C@@H]2O[C@H](CO)[C@@H](O)[C@H](O)[C@H]2O[C@H]2C[C@](C)(N)[C@H](O)[C@H](C)O2)Oc2ccc(cc2Cl)[C@H]1O | 0.125 | 0.125 | 8 | 2 | 0.25 | 0.25 | 4 | 4.33 | 4.92 | 3.84 | 4.48 | 5 | 3.6 | 4.37 | 4.09 | 4.76 | 5.05 | 4.12 | 4.06 | 4.65 | Ratio [18]: 2; MBC [19]: 0.5 µg/mL (≈ 0.252 µM); MIC [19]: 0.25 µg/mL (≈ 0.126 µM); MBC50 [20]: 0.25 µg/mL; MBC90 [20]: 0.5 µg/mL; MBC [20]: 0.03 µg/mL; MIC50 [20]: 0.25 µg/mL; MIC90 [20]: 0.5 µg/mL; MBC50 [21]: 0.06 µg/mL (≈ 0.0303 µM); MBC90 [21]: 0.125 µg/mL (≈ 0.063 µM); MBC [21]: 0.015 µg/mL (≈ 0.00756 µM); MIC50 [21]: 0.06 µg/mL (≈ 0.0303 µM); MIC90 [21]: 0.125 µg/mL (≈ 0.063 µM); MBC [22]: 0.03 µg/mL (≈ 0.0151 µM); MIC [22]: 0.03 µg/mL (≈ 0.0151 µM)
CCCCCCCCCC(=O)N[C@@H](Cc1c[nH]c2ccccc12)C(=O)N[C@H](CC(N)=O)C(=O)N[C@@H](CC(=O)O)C(=O)N[C@@H]1C(=O)NCC(=O)N[C@@H](CCCN)C(=O)N[C@@H](CC(=O)O)C(=O)N[C@H](C)C(=O)N[C@@H](CC(=O)O)C(=O)NCC(=O)N[C@H](CO)C(=O)N[C@@H]([C@H](C)CC(=O)O)C(=O)N[C@@H](CC(=O)c2ccccc2N)C(=O)O[C@@H]1C | 0.5 | 0.25 | 1 | 0.5 | 2 | 2 | 2 | 4.82 | 5.12 | 3.61 | 3.86 | 4.93 | 4.13 | 5.09 | 5.01 | 5.03 | 5.1 | 2.53 | 4.69 | 5.11 | Ratio [18]: 2; MBC [19]: 0.25 µg/mL (≈ 0.154 µM); MIC [19]: 0.25 µg/mL (≈ 0.154 µM); MBC50 [20]: 4 µg/mL; MBC90 [20]: 8 µg/mL; MBC [20]: 1 µg/mL; MIC50 [20]: 1 µg/mL; MIC90 [20]: 4 µg/mL; MBC50 [21]: 1 µg/mL (≈ 0.617 µM); MBC90 [21]: 2 µg/mL (≈ 1.23 µM); MBC [21]: 0.25 µg/mL (≈ 0.154 µM); MIC50 [21]: 1 µg/mL (≈ 0.617 µM); MIC90 [21]: 1 µg/mL (≈ 0.617 µM); MBC [22]: 1 µg/mL (≈ 0.617 µM); MIC [22]: 1 µg/mL (≈ 0.617 µM)
